Measurements from ChEMBL document CHEMBL1157505, “Design and in vitro characterization of highly sst2-selective somatostatin antagonists suitable for radiotargeting” (J Med Chem, 2008).
Active and inactive are the calls of the source. The rule behind the calls is not given here.

Experiments:
Assay type in all cases: functional, cell-based
[1] = molecular target: T1, Somatostatin receptor type 2 (Homo sapiens, UniProt P30874); experiment: Antagonist activity at T7 epitope tagged human cloned sst2 receptor expressed in HEK293 cells assessed as inhibition of [Tyr3]octreotide-induced receptor internalization upto 10 uM
T1 sequence (P30874 whole entry): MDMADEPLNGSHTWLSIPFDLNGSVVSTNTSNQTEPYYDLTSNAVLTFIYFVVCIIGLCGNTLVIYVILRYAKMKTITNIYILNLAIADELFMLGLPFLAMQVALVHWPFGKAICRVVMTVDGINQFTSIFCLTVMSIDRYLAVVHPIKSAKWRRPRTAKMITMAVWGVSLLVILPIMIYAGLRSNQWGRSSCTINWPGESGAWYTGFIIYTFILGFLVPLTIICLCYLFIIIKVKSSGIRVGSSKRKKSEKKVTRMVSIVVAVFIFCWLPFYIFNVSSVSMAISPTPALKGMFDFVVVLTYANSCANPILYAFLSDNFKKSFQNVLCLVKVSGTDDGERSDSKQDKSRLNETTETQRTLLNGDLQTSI
In short: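 Surface T7-tagged sst2 on HEK-sst2 cells labelled with anti-T7 antibody 2 h RT in DMEM-LH, then cells exposed 30 min at 37 °C to analogue (alone up to 10 μM or with [Tyr3]-octreotide), fixed in 3% paraformaldehyde, probed with HRP anti-mouse IgG, ABTS read at OD405; surface receptor as % of untreated; mean ± SEM, three experiments in duplicate.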

[2] = molecular target: T1, Somatostatin receptor type 2; experiment: Antagonist activity at T7 epitope tagged human cloned sst2 expressed in HEK293 cells assessed as intracellular calcium release upto 10 uM
In short: (§1)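 HEK-sst2 cells seeded on poly-D-lysine, cultured 1 day, loaded with Fluo-4NW dye (assay buffer HBSS/20 mM HEPES, 2.5 mM probenecid) 30 min 37 °C plus 30 min RT. Analogues alone up to 10 μM, or [Tyr3]-octreotide with 100-fold excess analogue; fluorescence (ex 485/em 520 nm) recorded 60 s at RT; percentage of ionomycin (25 μM) maximum over baseline; ≥3 experiments in triplicate.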

[3] = molecular target: T1, Somatostatin receptor type 2; experiment: Antagonist activity at T7 epitope tagged human cloned sst2 expressed in HEK293 cells assessed as [Tyr3]octreotide-induced intracellular calcium release upto 10 uM; in short: as §1

Activity [1] | Activity [2] | Activity [3] | SMILES
Active | inactive | Active | C[C@@H](O)[C@@H]1NC(=O)[C@H](CCCCN)NC(=O)[C@@H](Cc2ccc(NC(N)=O)cc2)NC(=O)[C@H](Cc2ccc(NC(=O)[C@@H]3CC(=O)NC(=O)N3)cc2)NC(=O)[C@H](NC(=O)[C@H](N)Cc2ccc(Cl)cc2)CSSC[C@@H](C(=O)N[C@@H](Cc2ccc3ccccc3c2)C(N)=O)NC1=O
– | inactive | – | C[C@@H](O)[C@@H]1NC(=O)[C@H](CCCCN)NC(=O)[C@@H](Cc2c[nH]c3ccccc23)NC(=O)[C@H](Cc2ccc(NC(N)=O)cc2)NC(=O)[C@H](NC(=O)[C@H](N)Cc2ccc(Cl)cc2)CSSC[C@@H](C(=O)N[C@@H](CC2CCCCC2)C(N)=O)NC1=O
– | inactive | – | C[C@@H](O)[C@@H]1NC(=O)[C@H](CCCCN)NC(=O)[C@H](Cc2c[nH]c3ccc(F)cc23)NC(=O)[C@H](Cc2ccc(NC(N)=O)cc2)NC(=O)[C@H](NC(=O)[C@H](N)Cc2ccc(Cl)cc2)CSSC[C@@H](C(=O)N[C@@H](Cc2ccc3ccccc3c2)C(N)=O)NC1=O
Active | inactive | Active | C[C@@H](O)[C@@H]1NC(=O)[C@H](CCCCN)NC(=O)[C@@H](Cc2ccc(NC(N)=O)cc2)NC(=O)[C@H](Cc2ccc(O)cc2)NC(=O)[C@H](NC(=O)[C@@H](Cc2ccc([N+](=O)[O-])cc2)NC(=O)CN2CCN(CC(=O)O)CCN(CC(=O)O)CCN(CC(=O)O)CC2)CSSC[C@@H](C(=O)N[C@@H](Cc2ccc3ccccc3c2)C(N)=O)NC1=O
Active | inactive | Active | C[C@@H](O)[C@@H]1NC(=O)[C@H](CCCCN)NC(=O)[C@@H](Cc2c[nH]c3ccc(F)cc23)NC(=O)[C@H](Cc2ccc(NC(N)=O)cc2)NC(=O)[C@H](NC(=O)[C@H](N)Cc2ccc(Cl)cc2)CSSC[C@@H](C(=O)N[C@@H](Cc2ccc3ccccc3c2)C(N)=O)NC1=O
Active | inactive | Active | C[C@@H](O)[C@@H]1NC(=O)[C@H](CCCCN)NC(=O)[C@@H](Cc2c[nH]c3ccccc23)NC(=O)[C@H](Cc2ccc(NC(N)=O)cc2)NC(=O)[C@H](NC(=O)[C@@H](Cc2ccc(Cl)cc2)NC(=O)CN2CCN(CC(=O)O)CCN(CC(=O)O)CCN(CC(=O)O)CC2)CSSC[C@@H](C(=O)N[C@@H](Cc2ccc3ccccc3c2)C(N)=O)NC1=O
– | inactive | – | C[C@@H](O)[C@@H]1NC(=O)[C@H](CCCCN)NC(=O)[C@@H](Cc2c[nH]c3ccccc23)NC(=O)[C@H](Cc2ccc(NC(=O)NO)cc2)NC(=O)[C@H](NC(=O)[C@H](N)Cc2ccc(Cl)cc2)CSSC[C@@H](C(=O)N[C@@H](Cc2ccc3ccccc3c2)C(N)=O)NC1=O
Active | inactive | – | C[C@@H](O)[C@@H]1NC(=O)[C@H](CCCCN)NC(=O)[C@@H](Cc2c[nH]c3ccccc23)NC(=O)[C@H](N(C)C(=O)c2ccccc2)NC(=O)[C@H](NC(=O)[C@H](N)Cc2ccc(Cl)cc2)CSSC[C@@H](C(=O)N[C@@H](Cc2ccc3ccccc3c2)C(N)=O)NC1=O
– | inactive | – | C[C@@H](O)[C@@H]1NC(=O)[C@H](CCCCN)NC(=O)[C@@H](Cc2c[nH]c3ccccc23)NC(=O)[C@H](Cc2ccc(NC(N)=O)cc2)NC(=O)[C@H](NC(=O)[C@H](N)Cc2ccc(Cl)cc2)CSSC[C@@H](C(=O)N[C@@H](Cc2ccc(NC(N)=O)cc2)C(N)=O)NC1=O
Active | inactive | – | C[C@@H](O)[C@@H]1NC(=O)[C@H](CCCCN)NC(=O)[C@@H](Cc2ccc(NC(N)=O)cc2)NC(=O)[C@H](Cc2ccc(O)cc2)NC(=O)[C@H](NC(=O)[C@H](N)Cc2ccc([N+](=O)[O-])cc2)CSSC[C@@H](C(=O)N[C@@H](Cc2ccc3ccccc3c2)C(N)=O)NC1=O
– | inactive | – | C[C@@H](O)[C@@H]1NC(=O)[C@H](CCCCN)NC(=O)[C@@H](Cc2c[nH]c3ccccc23)NC(=O)[C@H](Cc2ccc(NC(N)=O)cc2)NC(=O)[C@H](NC(=O)[C@H](N)Cc2ccc(Cl)cc2)CSSC[C@@H](C(=O)N[C@@H](Cc2ccc(NC(=O)[C@@H]3CC(=O)NC(=O)N3)cc2)C(N)=O)NC1=O
– | inactive | – | CONC(=O)Nc1ccc(C[C@@H]2NC(=O)[C@H](NC(=O)[C@H](N)Cc3ccc(Cl)cc3)CSSC[C@@H](C(=O)N[C@@H](Cc3ccc4ccccc4c3)C(N)=O)NC(=O)[C@H]([C@@H](C)O)NC(=O)[C@H](CCCCN)NC(=O)[C@@H](Cc3c[nH]c4ccccc34)NC2=O)cc1
– | inactive | – | C[C@@H](O)[C@@H]1NC(=O)[C@H](CCCCN)NC(=O)[C@@H](Cc2ccc(NC(N)=O)cc2)NC(=O)[C@H](Cc2ccc(O)cc2)NC(=O)[C@H](NC(=O)[C@H](N)Cc2ccc(Cl)cc2)CSSC[C@@H](C(=O)N[C@@H](Cc2ccc3ccccc3c2)C(N)=O)NC1=O
– | inactive | – | C[C@@H](O)[C@@H]1NC(=O)[C@H](CCCCN)NC(=O)[C@@H](Cc2c[nH]c3ccccc23)NC(=O)[C@@H](N(C)C(=O)c2ccccc2)NC(=O)[C@H](NC(=O)[C@H](N)Cc2ccc(Cl)cc2)CSSC[C@@H](C(=O)N[C@@H](Cc2ccc3ccccc3c2)C(N)=O)NC1=O
– | inactive | – | C[C@@H](O)[C@@H]1NC(=O)[C@H](CCCCN)NC(=O)[C@@H](Cc2c[nH]c3ccccc23)NC(=O)[C@H](Cc2ccc(NC(N)=O)cc2)NC(=O)[C@H](NC(=O)[C@H](N)Cc2ccc(Cl)cc2)CSSC[C@@H](C(=O)N[C@H](Cc2ccc(NC(N)=O)cc2)C(N)=O)NC1=O
– | inactive | – | C[C@@H](O)[C@@H]1NC(=O)[C@H](CCCCN)NC(=O)[C@@H](Cc2c[nH]c3ccccc23)NC(=O)[C@H](Cc2ccc(NC(N)=O)cc2)NC(=O)[C@H](NC(=O)[C@H](N)Cc2ccc(Cl)cc2)CSSC[C@@H](C(=O)N[C@H](Cc2ccc(NC(N)=O)cc2)C(=O)NCC(=O)O)NC1=O
– | inactive | – | C[C@@H](O)[C@@H]1NC(=O)[C@H](CCCCN)NC(=O)[C@@H](Cc2c[nH]c3ccccc23)NC(=O)[C@H](Cc2ccc(NC(N)=O)cc2)NC(=O)[C@H](NC(=O)[C@@H](Cc2ccc(Cl)cc2)NC(N)=O)CSSC[C@@H](C(=O)N[C@@H](Cc2ccc3ccccc3c2)C(N)=O)NC1=O
Active | inactive | – | CC(=O)N[C@H](Cc1ccc([N+](=O)[O-])cc1)C(=O)N[C@@H]1CSSC[C@@H](C(=O)N[C@H](Cc2ccc(O)cc2)C(N)=O)NC(=O)[C@H]([C@@H](C)O)NC(=O)[C@H](CCCCN)NC(=O)[C@@H](Cc2c[nH]c3ccccc23)NC(=O)[C@H](Cc2ccc(O)cc2)NC1=O
Active | inactive | – | C[C@@H](O)[C@@H]1NC(=O)[C@H](CCCCN)NC(=O)[C@@H](Cc2c[nH]c3ccccc23)NC(=O)[C@H](Cc2ccc(NC(N)=O)cc2)NC(=O)[C@H](NC(=O)[C@@H](Cc2ccc(Cl)cc2)NC(=O)CCOCCOCCOCCNC(=O)CN2CCN(CC(=O)O)CCN(CC(=O)O)CCN(CC(=O)O)CC2)CSSC[C@@H](C(=O)N[C@@H](Cc2ccc3ccccc3c2)C(N)=O)NC1=O
– | inactive | – | C[C@@H](O)[C@@H]1NC(=O)[C@H](CCCCN)NC(=O)[C@@H](Cc2ccc(NC(N)=O)cc2)NC(=O)[C@H](Cc2ccc(NC(=O)[C@@H]3CC(=O)NC(=O)N3)cc2)NC(=O)[C@H](NC(=O)[C@H](N)Cc2ccc([N+](=O)[O-])cc2)CSSC[C@@H](C(=O)N[C@@H](Cc2ccc3ccccc3c2)C(N)=O)NC1=O
– | inactive | – | CC(C)C[C@@H]1NC(=O)[C@H](NC(=O)[C@H](N)Cc2ccc(Cl)cc2)CSSC[C@@H](C(=O)N[C@@H](Cc2ccc3ccccc3c2)C(N)=O)NC(=O)[C@H]([C@@H](C)O)NC(=O)[C@H](CCCCN)NC(=O)[C@@H](Cc2c[nH]c3ccccc23)NC1=O
